Source: ChEMBL document CHEMBL1123673, “Comparison of aminoglycoside antibiotics with respect to uptake and lethal activity in Escherichia coli” (J Med Chem, 1987)

Columns and labels:
[1] = (§1) Lethal dose required to kill 90% of the Escherichia coli K12 (ATCC 25868) cell population; format: ADME
In short: (§2)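 E. coli K12 in tryptone-peptone broth at 37 °C, OD600 0.20, exposed 20 min at 37 °C to antibiotic; pellets resuspended to OD600 0.10–0.15 in TPB, serially diluted, plated on tryptone-peptone agar, colonies counted after overnight at 37 °C. Value is the concentration killing 90% of the population.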

[2] = (§3) Percent killing of the total Escherichia coli K12 (ATCC 25868) cells at the C50 concentration was determined.; format: ADME
Escherichia coli [3] = experiment: Estimated rate of [3H]DHS uptake in Escherichia coli K12 (ATCC 25868); format: functional; parameters: unit not given here
In short: (§4)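 Cultures in tryptone-peptone broth at 37 °C with shaking, grown from OD600 ~0.05 to 0.20, then preexposed to antibiotic for 20 min at 37 °C. Cells pelleted, resuspended in equal volume fresh broth, pulsed 5.0 min at 37 °C with [3H]DHS (1.0 µCi/mL, 3.8 Ci/mmol). Samples filtered, washed with 0.1 M LiCl, scintillation counted. C50 = half-maximal rate estimated from dose-response curves.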

Escherichia coli [4] = experiment: Concentration required for half maximum rate of enhanced [3H]DHS (Dihydrostreptomycin) uptake in Escherichia coli K12 (ATCC 25868)was estimated from dose-response curves; format: functional; in short: as §4
Escherichia coli [5] = system: Escherichia coli;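 note: escherichia coli cells, read-out is the rate of enhanced [3H]DHS uptake, C50 being the level that yields half of the maximal rate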
Escherichia coli [6] = experiment: Estimated rate of [3H]DHS (Dihydrostreptomycin) uptake in Escherichia coli K12 (ATCC 25868) [pmol/min (optical density unit)E-1] at the C50 was determined.; format: functional; in short: as §4
Escherichia coli [7] = experiment: Estimated rate of [3H]DHS (Dihydrostreptomycin) uptake in Escherichia coli K12 (ATCC 25868) [pmol/min (optical density unit)E-1] at the C50 was determined.; OD means optical density; format: functional
In short: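 E. coli K12 grown in tryptone-peptone broth at 37 °C with shaking to OD600 0.20, preexposed 20 min at 37 °C to antibiotic across a dose range; cells pelleted, resuspended in TPB, given [3H]DHS (1.0 µCi/mL, 3.8 Ci/mmol) for 5.0 min at 37 °C; filtered, washed with 0.1 M LiCl, scintillation counted. Rate read at C50 (half-maximal induced rate) from dose-response curves.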

[8] = as §1; format: functional; in short: as §2
[9] = as §3; format: functional
Escherichia coli [10] = experiment: Estimated rate of [3H]DHS (Dihydrostreptomycin) uptake in Escherichia coli K12 (ATCC 25868) [pmol/min (optical density unit)E-1] at the C50 was determined;OD means optical density; format: functional; in short: as §4
[11] = (§5) Percent killing of the total Escherichia coli K12 (ATCC 25868)cells at the C50 concentration was determined.; format: ADME
[12] = as §5; format: functional

Compound	LD90 [1] [µM]	Kill at C50 [2] [%]	Uptake at C50 (Escherichia coli [3])	C50 (Escherichia coli [5]) [µM]	further results
CNC1C(OC2OC(CO)C(N)C(O)C2O)OC2CC(NC(=O)C(O)CCN)C(OC3C(N)CC(N)C(O)C3O)OC2C1O (centres undefined)	0.72	93	2.6	–	C50 (Escherichia coli [4]): 0.84 µM
CNC1C(OC2OC(CO)C(N)C(O)C2O)OC2CC(NC(=O)CN)C(OC3C(N)CC(N)C(O)C3O)OC2C1O (centres undefined)	0.83	53	3.3	0.45	–
NCC1CCC(N)C(OC2C(N)CC(N)C(OC3OC(CO)C(O)C(N)C3O)C2O)O1 (centres undefined)	0.89	74	8.1	–	–
CNC1C(OC2OC(CO)C(N)C(O)C2O)OC2CC(N)C(OC3C(N)CC(NC(=O)CN)C(O)C3O)OC2C1O (centres undefined)	0.84	94	2.1	–	C50 (Escherichia coli [4]): 1.1 µM
NCC1OC(OC2C(N)CC(NC(=O)C3(O)CNC3)C(OC3OC(CO)C(O)C(N)C3O)C2O)C(N)CC1O (centres undefined)	0.63	50	4.4	0.12	–
COC1C(O)C(N)C(OC2OC([C@H](C)N)CCC2N)C(O)C1N(C)C(=O)CN (some centres undefined)	0.7	93	5.6	0.86	–
CNC1C(O)C(OC2C(N)CC(N)C(OC3OC(C(C)N)CCC3N)C2O)OCC1(C)O (centres undefined)	0.14	98	–	–	Uptake at C50 (Escherichia coli [6]): 6.5; C50 (Escherichia coli [4]): 0.26 µM
NC[C@H]1O[C@H](O[C@@H]2[C@@H](O)[C@H](O[C@@H]3[C@H](O)[C@H](N)C[C@@H](N)[C@H]3O[C@H]3O[C@@H](CO)[C@@H](O)C[C@@H]3N)O[C@@H]2CO)[C@@H](N)[C@@H](O[C@H]2O[C@H](CO)[C@@H](O)[C@H](O)[C@@H]2O)[C@@H]1O	0.88	78	4.4	0.57	–
NCC1OC(OC2C(N)CC(NC(=O)C3(O)CCNC3)C(OC3OC(CO)C(O)C(N)C3O)C2O)C(N)CC1O (centres undefined)	0.31	65	4.4	0.12	–
CNC1C(OC2OC(CO)C(N)C(O)C2O)OC2CC(N)C(OC3C(N)CC(NC(=O)C(O)CCN)C(O)C3O)OC2C1O (centres undefined)	1.2	53	2.4	–	C50 (Escherichia coli [4]): 0.39 µM
CN(C)[C@@H]1C(O)=C(C(N)=O)C(=O)[C@@]2(O)C(O)=C3C(=O)c4c(O)cccc4[C@@](C)(O)[C@H]3C[C@@H]12	–	–	–	> 50	–
CN1C(NC2OC(CO)C(OC(N)=O)C(O)C2NC(=O)CC(N)CCCN)=N[C@@H]2[C@H](O)CNC(=O)[C@H]21 (some centres undefined)	–	–	4.1	0.1	–
CN[C@@H]1[C@H](O)[C@H](NC)[C@H]2O[C@@]3(O)C(=O)C[C@@H](C)O[C@H]3O[C@@H]2[C@H]1O	–	–	–	> 10	–
CN[C@H]1C[C@@H](N)[C@H](O)[C@@H](O[C@@H]2O[C@H](CO)[C@H](O)[C@H]3O[C@@]4(O[C@H]23)O[C@H]([C@H](N)CO)[C@H](O)[C@H](O)[C@H]4O)[C@@H]1O	–	–	–	> 50	–
NCCCCNCCCN	–	–	–	> 50	–
NC[C@@H]1O[C@@H](O[C@H]2[C@H](O)[C@@H](O[C@H]3O[C@H](CO)[C@@H](O)[C@H](N)[C@H]3O)[C@H](N)C[C@@H]2N)[C@@H](O)[C@H](O)[C@H]1O	–	–	3.5	0.95	–
O=C(N[C@H](CO)[C@H](O)c1ccc([N+](=O)[O-])cc1)C(Cl)Cl	–	–	–	> 50	–

Compound	LD90 [1] [µM]	Kill at C50 [2] [%]	Uptake at C50 (Escherichia coli [3])	C50 (Escherichia coli [5]) [µM]	further results
4-Amino-N-[5-amino-4-(3-amino-6-aminomethyl-4,5-dihydroxy-tetrahydro-pyran-2-yloxy)-3-(3,4-dihydroxy-5-hydroxymethyl-tetrahydro-furan-2-yloxy)-2-hydroxy-cyclohexyl]-2-hydroxy-butyramide (Butirosin)	–	–	4	0.13	–
NCC[C@H](O)C(=O)N[C@@H]1C[C@H](N)[C@@H](O[C@H]2O[C@H](CN)[C@@H](O)[C@H](O)[C@H]2O)[C@H](O)[C@H]1O[C@H]1O[C@H](CO)[C@@H](O)[C@H](N)[C@H]1O (stereo in doubt)	–	–	–	0.21	Uptake at C50 (Escherichia coli [7]): 4.7
NCC[C@H](O)C(=O)N[C@@H]1C[C@H](N)[C@@H](O[C@H]2O[C@H](CN)[C@@H](O)[C@H](O)[C@H]2O)[C@H](O)[C@H]1O[C@H]1O[C@H](CO)[C@@H](O)[C@H](N)[C@H]1O (stereo in doubt) [AMIKACIN]	–	–	–	–	LD90 [8]: 0.32 µM; Kill at C50 [9]: 76%
CN[C@@H]1[C@@H](O[C@H]2O[C@H](CO)[C@@H](N)[C@H](O)[C@H]2O)OC2C[C@@H](N)[C@@H](O[C@H]3[C@H](O)[C@@H](O)[C@H](N)C[C@@H]3N)OC2[C@@H]1O (some centres undefined) [APRAMYCIN]	0.67	95	–	0.87	Uptake at C50 (Escherichia coli [10]): 4
NC[C@H]1O[C@H](O[C@H]2[C@H](O)[C@@H](O[C@H]3O[C@H](CO)[C@@H](O)[C@H](N)[C@H]3O)[C@H](N)C[C@@H]2N)[C@H](N)[C@@H](O)[C@@H]1O [BEKANAMYCIN]	1.1	–	6.8	0.27	Kill at C50 [11]: 31%
NC[C@@H]1O[C@H](O[C@H]2[C@@H](O)[C@H](O[C@@H]3[C@@H](O)[C@H](N)C[C@H](N)[C@H]3O[C@H]3O[C@H](CN)[C@@H](O)[C@H](O)[C@H]3N)O[C@@H]2CO)[C@H](N)[C@@H](O)[C@@H]1O [FRAMYCETIN]	0.46	82	1.6	0.34	–
CN[C@@H]1[C@@H](O)[C@@H](O[C@@H]2[C@@H](O)[C@H](O[C@H]3O[C@H]([C@@H](C)NC)CC[C@H]3N)[C@@H](N)C[C@H]2N)OC[C@]1(C)O [GENTAMICIN C1]	0.25	85	–	0.21	Uptake at C50 (Escherichia coli [7]): 5.5
NC[C@H]1O[C@H](O[C@H]2[C@H](O)[C@@H](O[C@H]3O[C@H](CO)[C@@H](O)[C@H](N)[C@H]3O)[C@H](N)C[C@@H]2N)[C@H](O)[C@@H](O)[C@@H]1O [KANAMYCIN A]	0.85	93	–	–	–
NC[C@@H]1O[C@H](O[C@H]2[C@@H](O)[C@H](O[C@@H]3[C@@H](O)[C@H](N)C[C@H](N)[C@H]3O[C@H]3O[C@H](CO)[C@@H](O)C[C@H]3N)O[C@@H]2CO)[C@H](N)[C@@H](O)[C@@H]1O[C@H]1O[C@H](CO)[C@@H](O)[C@H](O)[C@@H]1O [LIVIDOMYCIN]	0.87	–	5.5	0.18	Kill at C50 [11]: 40%
CCN[C@@H]1C[C@H](N)[C@@H](O[C@H]2OC(CN)=CC[C@H]2N)[C@H](O)[C@H]1O[C@H]1OC[C@](C)(O)[C@H](NC)[C@H]1O [NETILMICIN]	0.38	86	5.8	0.32	–
NC[C@@H]1O[C@H](O[C@H]2[C@@H](O)[C@H](O[C@@H]3[C@@H](O)[C@H](N)C[C@H](N)[C@H]3O[C@H]3O[C@H](CO)[C@@H](O)[C@H](O)[C@H]3N)O[C@@H]2CO)[C@H](N)[C@@H](O)[C@@H]1O [PAROMOMYCIN]	0.78	–	3.9	0.32	Kill at C50 [11]: 61%
NC[C@H]1O[C@H](O[C@H]2[C@H](O[C@@H]3O[C@H](CO)[C@@H](O)[C@H]3O)[C@@H](O)[C@H](N)C[C@@H]2N)[C@H](N)[C@@H](O)[C@@H]1O [RIBOSTAMYCIN]	0.17	99	2.6	1.2	–
CN[C@@H]1[C@@H](O)[C@@H](O[C@@H]2[C@@H](O)[C@H](O[C@H]3OC(CN)=CC[C@H]3N)[C@@H](N)C[C@H]2N)OC[C@]1(C)O [SISOMICIN]	0.49	77	7	0.31	–
CN[C@@H]1[C@H](O[C@H]2[C@H](O[C@H]3[C@H](O)[C@@H](O)[C@H](N=C(N)N)[C@@H](O)[C@@H]3N=C(N)N)O[C@@H](C)[C@]2(O)C=O)O[C@@H](CO)[C@H](O)[C@H]1O [STREPTOMYCIN]	–	–	5.8	0.34	Kill at C50 [12]: 88%; LD90 [8]: 0.36 µM
NC[C@H]1O[C@H](O[C@H]2[C@H](O)[C@@H](O[C@H]3O[C@H](CO)[C@@H](O)[C@H](N)[C@H]3O)[C@H](N)C[C@@H]2N)[C@H](N)C[C@@H]1O [TOBRAMYCIN]	0.71	–	8.3	–	Kill at C50 [11]: 54%; C50 (Escherichia coli [4]): 0.24 µM
GENTAMICIN [listing 1 of 2 here]	0.43	–	–	–	Kill at C50 [11]: 72%
GENTAMICIN [listing 2 of 2 here]	–	–	7.3	0.24	–
